Data published in paper PMC6099226 (Diabetes, Obesity & Metabolism, 2018).

Key:
Format in all cases: in vivo, human
adults with T2DM [1] = assay: Analysis of GI AEs
Method in brief: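 Adults with T2DM from four phase III trials received once-weekly subcutaneous injections, escalated every 4 weeks (0.25, 0.5, 1.0 mg). Nausea reports were counted from baseline to week 30. Proportions were plotted against time by dose, with each dose split into high/low exposure halves by Cavg at the maintenance dose. Logistic regression adjusted for trial, sex, age group, escalation regimen and Japanese race. LOCF and completer sensitivity analyses were run.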

adults with T2DM [2] = conditions: semaglutide 0.5 and 1.0 mg
adults with T2DM [3] = assay: Exposure-response analysis of elevated serum calcitonin
Method in brief: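 Serum calcitonin was measured by chemiluminescent immunometric assay (range 2.0–2000 pg/mL). Only participants with normal baseline values and post-baseline data were included, without imputation. The proportion with elevated calcitonin at any time until end-of-treatment was plotted with 95% CI against Cavg quantiles, with placebo at zero exposure. A covariate-adjusted exposure-response model was fitted.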

[4] = Semaglutide exposure: average steady-state concentration; conditions: mean Cavg at steady state
Method in brief: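 Plasma samples were taken 4–5 times per participant, at weeks 4, 8, 16 and 30, plus week 56 except in SUSTAIN 1. Assay was validated LC-MS/MS with LLOQ 0.729 nmol/L; samples below it were excluded. Average steady-state concentration at the randomized once-weekly subcutaneous maintenance dose was derived from individual clearance estimates of a population-PK analysis.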

With `CC[C@H](C)[C@H](NC(=O)[C@H](Cc1ccccc1)NC(=O)[C@H](CCC(=O)O)NC(=O)[C@H](CCCCNC(=O)COCCOCCNC(=O)COCCOCCNC(=O)CC[C@H](NC(=O)CCCCCCCCCCCCCCCCC(=O)O)C(=O)O)NC(=O)[C@H](C)NC(=O)[C@H](C)NC(=O)[C@H](CCC(N)=O)NC(=O)CNC(=O)[C@H](CCC(=O)O)NC(=O)[C@H](CC(C)C)NC(=O)[C@H](Cc1ccc(O)cc1)NC(=O)[C@H](CO)NC(=O)[C@H](CO)NC(=O)[C@@H](NC(=O)[C@H](CC(=O)O)NC(=O)[C@H](CO)NC(=O)[C@@H](NC(=O)[C@H](Cc1ccccc1)NC(=O)[C@@H](NC(=O)CNC(=O)[C@H](CCC(=O)O)NC(=O)C(C)(C)NC(=O)[C@@H](N)Cc1cnc[nH]1)[C@@H](C)O)[C@@H](C)O)C(C)C)C(=O)N[C@@H](C)C(=O)N[C@@H](Cc1c[nH]c2ccccc12)C(=O)N[C@@H](CC(C)C)C(=O)N[C@H](C(=O)N[C@@H](CCCNC(=N)N)C(=O)NCC(=O)N[C@@H](CCCNC(=N)N)C(=O)NCC(=O)O)C(C)C` [semaglutide] the “proportion of participants reporting nausea” value (adults with T2DM [1]; during the first 4 weeks, also for participants with high exposure) was under 7%, the “concentration of semaglutide estimated to be tolerated without nausea by 95% of participants” value (adults with T2DM [1]; week 1) was under 5 nM and the “concentration of semaglutide estimated to be tolerated without nausea by 95% of participants” value (adults with T2DM [1]; week 30) was over 30 nM. For the same compound, the “increase from baseline to end‐of‐trial in mean resting pulse rate” value (adults with T2DM [2]) was 2−4 bpm, the “proportion of participants with serum calcitonin concentrations above the reference ranges” value (adults with T2DM [3]; any time after baseline until end‐of‐treatment, 36 of 1395 participants, placebo data included in the analysis) was 2.6% and the “dependence of elevated calcitonin levels on exposure” value (adults with T2DM [3]; range of exposures achieved with 0.5 and 1.0 mg, no effect vs placebo) was “independent of exposure”. It also gave a Semaglutide exposure ([4]; All men, dose 0.5 mg once weekly) of 15.0 nmol/L, a Semaglutide exposure ([4]; All men, dose 1.0 mg once weekly) of 29.9 nmol/L and a Semaglutide exposure ([4]; All participants, dose 0.5 mg once weekly) of 15.3 nmol/L. The Semaglutide exposure ([4]; All participants, dose 1.0 mg once weekly) was 30.6 nmol/L, the Semaglutide exposure ([4]; All women, dose 0.5 mg once weekly) was 15.9 nmol/L and the Semaglutide exposure ([4]; All women, dose 1.0 mg once weekly) was 31.7 nmol/L.
